The values that follow come from ChEMBL document CHEMBL2086351, “Α-aryl-N-alkyl nitrones, as potential agents for stroke treatment: synthesis, theoretical calculations, antioxidant, anti-inflammatory, neuroprotective, and brain-blood barrier permeability properties” (J Med Chem, 2012).

Calls of active or inactive are those of the source. No cut-off for these calls is given here.

One data set has as its system Rattus norvegicus. Kind of data set: Antiinflammatory activity in Fisher 344 rat assessed as inhibition of carrageenan-induced paw edema at 0.01 mmol/kg, ip measured 3.5 hrs after carrageenan challenge. It is filed as functional. Particulars: Fisher 344, ip. The procedure, abridged:
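Percent inhibition of carrageenan-induced rat paw oedema relative to untreated controls. Compounds given at 0.01 mmol/kg. Six animals per group in two independent experiments (n = 6 × 2), reported as mean ± SD. Significance versus controls by Student's t test.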
A general note: In the carrageenan paw model, swelling and tenderness develop within hours.

Data set [1] can be described thus: Antioxidant activity assessed as Fe3+/ascorbic acid-induced hydroxyl radical scavenging activity at 0.1 mM after 30 mins. The data set is classed as functional. The essentials: (§1)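 Tested in vitro at 0.1 mM. The hydroxyl radical line measures competition with DMSO for hydroxyl radicals. Superoxide was generated at pH 7.4 and read as nitroblue tetrazolium reduction to formazan at 560 nm. LOX inhibition was measured by UV absorbance enzyme assay with plant lipoxygenase.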

Data set [2] is described as follows: Neuroprotective activity in Sprague-Dawley rat primary cortical neurons assessed as reversal of oxygen-glucose deprivation-induced neuronal damage at 10 uM by treated 4 hrs after OGD challenge measured after 24 hrs by LDH release assay relative to control. It is filed as functional, Cerebral cortex neuron. The essentials:
(§2)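 Primary cortical neurons, cultured 6–8 days, underwent 4 h oxygen–glucose deprivation followed by 24 h reperfusion. Compounds (1–250 μM) were added at reperfusion. Necrotic death was read as LDH release, normalized to untreated reperfusion cells as 100%. Four independent experiments; mean ± SEM; one-way ANOVA with Holm–Sidak post test.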
For orientation: LDH leaks from cells whose membrane has failed.

Data set [3] can be described thus: Antioxidant activity against AAPH-induced lipid peroxidation assessed as induction time of inhibition at 0.1 mM. It is filed as functional.
Data set [4] can be described thus: Antioxidant activity assessed as superoxide anion radical scavenging activity at 0.1 mM after 10 mins by tetrazolium dye assay. The data set is classed as functional. The procedure, abridged:
as §1

The nature of data set [5]: Antioxidant activity assessed as inhibition of AAPH-induced lipid peroxidation at 0.1 mM by UV spectrophotometric analysis. The data set is classed as functional.
A short description of data set [6]: Neuroprotective activity in Sprague-Dawley rat primary cortical neurons assessed as reversal of oxygen-glucose deprivation-induced neuronal damage at 1 uM by treated 4 hrs after OGD challenge measured after 24 hrs by LDH release assay relative to control. The data set is classed as functional, Cerebral cortex neuron. The essentials:
as §2

The target in data set [7] is Lipoxygenase (Glycine max) (UniProt Q39829). Kind of data set: Inhibition of soybean lipoxygenase assessed as conversion of sodium linoleate to 13-hydroperoxylinoleic acid at 0.1 mM by competitive inhibition assay. The essentials:
as §1

Data set [8] is described as follows: Permeability of the compound at pH 7.4 by PAMPA. It is filed as ADME. The following applies: read-out: permeability. The essentials: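 PAMPA-BBB method of Di et al. (passive blood–brain barrier permeation). Effective permeability is reported as Pe in 10−6 cm s−1.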
The test system of data set [9] is Radical scavenging activity. Kind of data set: Antioxidant activity assessed as DPPH radical scavenging activity at 0.5 mM after 2 hrs by spectrophotometric analysis. The data set is classed as functional. The procedure, abridged:
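DPPH radical test, measuring initial absorbance and absorbance after reaction spectrophotometrically.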

Another data set has as its system Mus musculus. Kind of data set: Neuroprotective activity in NMRI mouse assessed as protection against tert-butyl hydroperoxide-mediated lethality at 150 mg/kg, ip administered 30 mins before t-BHP challenge measured after 1 to 24 hrs. It is filed as functional. Particulars: route intraperitoneal.
Data set [10] can be described thus: Neuroprotective activity in Sprague-Dawley rat primary cortical neurons assessed as reversal of oxygen-glucose deprivation-induced neuronal damage treated 4 hrs after OGD challenge measured after 24 hrs MTT assay. The data set is classed as functional, cell-based. Particulars: Cerebral cortex neuron. The essentials: (§3)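 Primary cerebral cortex neurons, cultured 6–8 days, underwent 4 h oxygen–glucose deprivation. Compounds (0.1 μM–10 mM range) were added at the start of a 24 h reperfusion. Viability was read by MTT with untreated control as 100%. Neuroprotection = % recovery from the reperfusion-only value (0%) to control (100%). Three to five independent experiments; mean ± SEM.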

The nature of data set [11]: Induction of NO release in phosphate buffer at pH 7.4 at 0.1 mM by Griess assay in presence of L-cysteine. It is filed as physicochemical. The following applies: pH 7.4, 100 µM. The essentials: (§4)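 Compounds at 100 μM final were dissolved in phosphate buffer pH 7.4 containing L-cysteine. Released NO was measured. Where indicated, 1 mM cysteine and a nitrate reductase/NADPH system were used. Sodium nitroprusside served as reference.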
For orientation: Nitrite, measured by Griess reagent, commonly stands in for NO production.

A short description of data set [12]: Neuroprotective activity in Sprague-Dawley rat primary cortical neurons assessed as reversal of oxygen-glucose deprivation-induced neuronal damage at 250 uM by treated 4 hrs after OGD challenge measured after 24 hrs by LDH release assay relative to control. The data set is classed as functional, Cerebral cortex neuron. The procedure, abridged: as §2
Data set [13] can be described thus: Induction of NO release in phosphate buffer at pH 7.4 assessed as nitrite level at 0.1 mM by nitrate reductase/NADPH based Griess assay in presence of L-cysteine. The following applies: pH 7.4, 100 µM. It is filed as physicochemical. The essentials:
as §4

Data set [14] in a line: Neuroprotective activity in Sprague-Dawley rat primary cortical neurons assessed as reversal of oxygen-glucose deprivation-induced neuronal damage at 100 uM by treated 4 hrs after OGD challenge measured after 24 hrs by LDH release assay relative to control. It is filed as functional, Cerebral cortex neuron. The essentials:
as §2

Data set [15] can be described thus: Neuroprotective activity in Sprague-Dawley rat primary cortical neurons assessed as reversal of oxygen-glucose deprivation-induced neuronal damage at 5 mM by treated 4 hrs after OGD challenge measured after 24 hrs MTT assay relative to control. The data set is classed as functional, cell-based. The following applies: Cerebral cortex neuron. The essentials: as §3

Data set [16] has as its system Radical scavenging activity. Kind of data set: Antioxidant activity assessed as DPPH radical scavenging activity at 15 uM after 2 hrs by spectrophotometric analysis. The data set is classed as functional.
Data set [17] can be described thus: Neuroprotective activity in Sprague-Dawley rat primary cortical neurons assessed as reversal of oxygen-glucose deprivation-induced neuronal damage at 250 uM by treated 4 hrs after OGD challenge measured after 24 hrs MTT assay relative to control. The following applies: Cerebral cortex neuron. The data set is classed as functional, cell-based. The essentials: as §3

Data set [18] can be described thus: Neuroprotective activity in Sprague-Dawley rat primary cortical neurons assessed as reversal of oxygen-glucose deprivation-induced neuronal damage at 100 uM by treated 4 hrs after OGD challenge measured after 24 hrs MTT assay relative to control. The data set is classed as functional, cell-based. The following applies: Cerebral cortex neuron. The essentials: as §3

Data set [19] in a line: Neuroprotective activity in Sprague-Dawley rat primary cortical neurons assessed as reversal of oxygen-glucose deprivation-induced neuronal damage at 1 uM by treated 4 hrs after OGD challenge measured after 24 hrs MTT assay relative to control. The data set is classed as functional, cell-based. Particulars: Cerebral cortex neuron. The essentials: as §3

Take `COc1ccc2c(c1)c(CC(=O)O)c(C)n2C(=O)c1ccc(Cl)cc1` [INDOMETHACIN]: the inhibition in vivo at 10 µmol/kg in the data set with Rattus norvegicus turned out to be 47%.

Turning to `Cc1ccc2nc(Cl)c(/C=[N+](\[O-])C(C)(C)C)cc2c1`, the Activity in [1] turned out to be 100%; in [2] it was 62.22%; in data set [4], 12%; in data set [6], 70.17%; in [9], 1.7%; in the data set on Mus musculus, 70%. The TIME in data set [3] is 0.945 h. Besides, in data set [5], the inhibition was found to be 85%. Besides, the inhibition entry in data set [7] is “inactive”. The Papp in [8] was 15 ×10⁻⁶ cm/s.

Take `C/[N+]([O-])=C/c1ccccc1`: the Activity in data set [1] was determined as 77%; in data set [4] it was 8%. For the same compound, the outcome in [10] was inactive. For the same compound, the TIME in data set [3] turned out to be 0.0167 h. Besides, the results for the inhibition in data set [5] and in data set [7] were 5% and 22%, respectively. Besides, the inhibition in vivo at 10 µmol/kg in the data set on Rattus norvegicus came out at 26.5%.

Take `CC(C)(C)/[N+]([O-])=C/c1ccccc1`: the Activity is 90% in [1]; 2% in data set [11]; 73.2% in data set [12]; 15% in data set [4]; 4.5% in data set [13]; 67.82% in data set [14]. For the same compound, the Activity in [15] was -13.4%. The result in [10] was inactive. Besides, in [3], the TIME came out at 0 h. Further, the inhibition result in [5] is “inactive”. Also, in [7], the inhibition is 83%.

As for `CC(C)(C)/[N+]([O-])=C/c1cccnc1Br`, the Activity in [1] was determined as 93%; in [11], 4%; in data set [4], 10%; in data set [13], 5.5%. In [3], the TIME came to 0.133 h. Besides, the inhibition worked out at 40% in data set [5] and 88% in data set [7]. The inhibition in vivo at 10 µmol/kg with Rattus norvegicus stood at 23.2%.

Regarding `COc1cc(/C=C/C(=O)CC(=O)/C=C/c2ccc(O)c(OC)c2)ccc1O`, the Activity in data set [16] stood at 35%.

Turning to `CC(C)(C)/[N+]([O-])=C/c1cccc(C(F)(F)F)c1`, the Activity stood at 60% in [1]; 81.2% in data set [17]; 70.08% in data set [12]; 29% in data set [4]; 0.9% in data set [9]; 101% in data set [18]. The Activity in [19] is 71.2%; in the data set on Mus musculus, 12%. For the same compound, the TIME in [3] worked out at 0 h. Moreover, the inhibition in [7] was determined as 65%. Besides, the Papp in data set [8] amounted to 27 ×10⁻⁶ cm/s.

As to `O=c1c(O)c(-c2ccc(O)c(O)c2)oc2cc(O)cc(O)c12`, the Activity in [16] is 94.2%.

Usually inhibition in vivo stands for the relative decrease from the control value, in per cent. A word on the inhibition: it is how much of the control response was suppressed.
